Test results from ChEMBL document CHEMBL4229333, “Effects of rigidity on the selectivity of protein kinase inhibitors” (Eur J Med Chem, 2018).

Legend:
[1] = target: NUAK family SNF1-like kinase 1 (Homo sapiens) (UniProt O60285); test: Inhibition of ARK5 (unknown origin) at 1 uM by mobility shift microfluidics platform based assay relative to control
[2] = target: Mitogen-activated protein kinase 9 (Homo sapiens) (UniProt P45984); test: Inhibition of JNK2 (unknown origin) at 1 uM by mobility shift microfluidics platform based assay relative to control
Sequence of Mitogen-activated protein kinase 9 (Homo sapiens) (P45984 whole entry, looked up): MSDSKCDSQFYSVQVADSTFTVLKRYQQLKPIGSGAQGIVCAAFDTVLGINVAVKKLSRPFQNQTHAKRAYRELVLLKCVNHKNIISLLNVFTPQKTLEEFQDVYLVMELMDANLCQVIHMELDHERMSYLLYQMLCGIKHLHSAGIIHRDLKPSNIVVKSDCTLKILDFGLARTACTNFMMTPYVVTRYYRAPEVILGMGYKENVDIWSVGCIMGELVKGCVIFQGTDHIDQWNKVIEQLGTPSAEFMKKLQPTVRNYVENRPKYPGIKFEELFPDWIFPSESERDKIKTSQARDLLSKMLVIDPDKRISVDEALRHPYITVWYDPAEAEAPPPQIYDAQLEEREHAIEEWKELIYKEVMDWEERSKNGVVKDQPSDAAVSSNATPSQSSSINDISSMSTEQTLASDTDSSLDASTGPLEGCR

[3] = target: Aurora kinase A (Homo sapiens) (UniProt O14965); test: Inhibition of AURORA-A (unknown origin) at 1 uM by mobility shift microfluidics platform based assay relative to control
[4] = target: 3-phosphoinositide-dependent protein kinase 1 (Homo sapiens) (UniProt O15530); test: Inhibition of PDK1 (unknown origin) at 1 uM by mobility shift microfluidics platform based assay relative to control
[5] = target: G protein-coupled receptor kinase 6 (Homo sapiens) (UniProt P43250); test: Inhibition of GRK6 (unknown origin) at 1 uM by mobility shift microfluidics platform based assay relative to control
[6] = target: Vascular endothelial growth factor receptor 2 (Homo sapiens) (UniProt P35968); test: Inhibition of KDR (unknown origin) at 1 uM by mobility shift microfluidics platform based assay relative to control
[7] = target: Fibroblast growth factor receptor 4 (Homo sapiens) (UniProt P22455); test: Inhibition of FGFR4 (unknown origin) at 1 uM by mobility shift microfluidics platform based assay relative to control
[8] = target: Serine/threonine-protein kinase LATS2 (Homo sapiens) (UniProt Q9NRM7); test: Inhibition of LATS2 (unknown origin) at 1 uM by mobility shift microfluidics platform based assay relative to control
[9] = target: Interleukin-1 receptor-associated kinase 1 (Homo sapiens) (UniProt P51617); test: Inhibition of IRAK1 (unknown origin) at 1 uM by mobility shift microfluidics platform based assay relative to control
Sequence of Interleukin-1 receptor-associated kinase 1 (Homo sapiens) (P51617 whole entry, looked up): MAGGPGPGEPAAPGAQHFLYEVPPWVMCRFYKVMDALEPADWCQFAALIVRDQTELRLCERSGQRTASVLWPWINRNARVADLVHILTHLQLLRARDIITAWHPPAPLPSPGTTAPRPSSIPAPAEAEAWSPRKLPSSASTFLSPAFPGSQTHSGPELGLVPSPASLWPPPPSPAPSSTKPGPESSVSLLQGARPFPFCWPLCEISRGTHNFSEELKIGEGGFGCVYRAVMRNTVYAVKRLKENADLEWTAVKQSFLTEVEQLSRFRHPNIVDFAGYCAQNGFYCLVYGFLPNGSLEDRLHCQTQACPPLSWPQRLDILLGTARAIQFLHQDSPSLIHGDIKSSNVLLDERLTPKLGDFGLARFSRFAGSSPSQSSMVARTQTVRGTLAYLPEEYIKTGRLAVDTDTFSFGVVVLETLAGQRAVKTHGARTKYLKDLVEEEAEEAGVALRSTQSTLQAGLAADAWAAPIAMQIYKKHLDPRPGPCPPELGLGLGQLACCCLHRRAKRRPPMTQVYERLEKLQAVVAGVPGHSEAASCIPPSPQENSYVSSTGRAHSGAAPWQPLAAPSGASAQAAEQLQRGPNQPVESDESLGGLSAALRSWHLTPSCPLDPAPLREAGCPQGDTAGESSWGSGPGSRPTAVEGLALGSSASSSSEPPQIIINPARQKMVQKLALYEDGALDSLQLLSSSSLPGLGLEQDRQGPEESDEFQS

[10] = target: Serine/threonine-protein kinase N1 (Homo sapiens) (UniProt Q16512); test: Inhibition of PKN1 (unknown origin) at 1 uM by mobility shift microfluidics platform based assay relative to control
Sequence of Serine/threonine-protein kinase N1 (Homo sapiens) (Q16512 2-942 limits assumed): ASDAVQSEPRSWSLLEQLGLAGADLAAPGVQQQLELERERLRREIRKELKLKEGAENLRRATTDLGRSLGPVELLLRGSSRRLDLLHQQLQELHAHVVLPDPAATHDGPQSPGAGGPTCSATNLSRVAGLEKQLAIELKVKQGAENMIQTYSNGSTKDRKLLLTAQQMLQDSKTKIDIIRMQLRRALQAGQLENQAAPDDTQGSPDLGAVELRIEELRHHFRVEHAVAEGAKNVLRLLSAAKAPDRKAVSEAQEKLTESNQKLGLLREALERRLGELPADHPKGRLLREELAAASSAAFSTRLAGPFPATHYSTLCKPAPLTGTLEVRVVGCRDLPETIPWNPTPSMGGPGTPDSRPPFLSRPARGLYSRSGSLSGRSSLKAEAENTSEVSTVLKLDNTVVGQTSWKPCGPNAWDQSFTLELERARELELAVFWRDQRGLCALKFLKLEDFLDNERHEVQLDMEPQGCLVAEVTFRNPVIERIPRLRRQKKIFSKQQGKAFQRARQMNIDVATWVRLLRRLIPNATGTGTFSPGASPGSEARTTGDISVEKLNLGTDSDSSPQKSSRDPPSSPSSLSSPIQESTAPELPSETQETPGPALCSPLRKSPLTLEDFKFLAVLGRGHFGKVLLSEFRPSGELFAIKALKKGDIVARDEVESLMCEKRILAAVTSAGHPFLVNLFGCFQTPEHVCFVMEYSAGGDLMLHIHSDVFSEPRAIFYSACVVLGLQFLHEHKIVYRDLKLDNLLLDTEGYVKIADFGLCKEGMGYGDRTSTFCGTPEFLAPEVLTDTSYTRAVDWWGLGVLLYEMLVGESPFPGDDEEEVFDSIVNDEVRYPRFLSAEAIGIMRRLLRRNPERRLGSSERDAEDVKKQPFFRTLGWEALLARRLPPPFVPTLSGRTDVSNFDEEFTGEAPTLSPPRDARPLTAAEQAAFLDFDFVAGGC

[11] = target: Muscle, skeletal receptor tyrosine-protein kinase (Homo sapiens) (UniProt O15146); test: Inhibition of MUSK (unknown origin) at 1 uM by mobility shift microfluidics platform based assay relative to control
[12] = target: Phosphorylase b kinase gamma catalytic chain, skeletal muscle/heart isoform (Homo sapiens) (UniProt Q16816); test: Inhibition of PHK-gamma1 (unknown origin) at 1 uM by mobility shift microfluidics platform based assay relative to control
[13] = target: Interleukin-1 receptor-associated kinase 4 (Homo sapiens) (UniProt Q9NWZ3); test: Inhibition of IRAK4 (unknown origin) at 1 uM by mobility shift microfluidics platform based assay relative to control
[14] = target: Ephrin type-A receptor 3 (Homo sapiens) (UniProt P29320); test: Inhibition of EPH-A3 (unknown origin) at 1 uM by mobility shift microfluidics platform based assay relative to control
[15] = target: Serine/threonine-protein kinase Nek7 (Homo sapiens) (UniProt Q8TDX7); test: Inhibition of NEK7 (unknown origin) at 1 uM by mobility shift microfluidics platform based assay relative to control
[16] = target: Discoidin domain-containing receptor 2 (Homo sapiens) (UniProt Q16832); test: Inhibition of DDR2 (unknown origin) at 1 uM by mobility shift microfluidics platform based assay relative to control
[17] = target: Serine/threonine-protein kinase Sgk1 (Homo sapiens) (UniProt O00141); test: Inhibition of SGK1 (unknown origin) at 1 uM by mobility shift microfluidics platform based assay relative to control
[18] = target: Serine/threonine-protein kinase TBK1 (Homo sapiens) (UniProt Q9UHD2); test: Inhibition of TBK1 (unknown origin) at 1 uM by mobility shift microfluidics platform based assay relative to control
[19] = target: AMP-activated protein kinase (AMPK) alpha-1/beta-1/gamma-1 (Homo sapiens) (UniProt P54619+Q9Y478+Q13131); test: Inhibition of AMP-A1B1G1 (unknown origin) at 1 uM by mobility shift microfluidics platform based assay relative to control; type: protein-complex assay
Sequence of AMP-activated protein kinase (AMPK) alpha-1/beta-1/gamma-1 (Homo sapiens) (P54619 whole entry): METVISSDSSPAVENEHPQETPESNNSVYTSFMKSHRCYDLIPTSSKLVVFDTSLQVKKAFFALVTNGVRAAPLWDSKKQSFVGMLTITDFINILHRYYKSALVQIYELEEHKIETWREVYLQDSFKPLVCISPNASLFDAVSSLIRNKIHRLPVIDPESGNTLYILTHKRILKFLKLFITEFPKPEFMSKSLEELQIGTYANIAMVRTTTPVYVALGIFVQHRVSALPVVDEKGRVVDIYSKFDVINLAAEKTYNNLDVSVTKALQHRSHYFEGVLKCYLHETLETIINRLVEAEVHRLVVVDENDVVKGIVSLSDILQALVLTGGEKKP
Sequence of AMP-activated protein kinase (AMPK) alpha-1/beta-1/gamma-1 (Homo sapiens) (Q13131 whole entry partner): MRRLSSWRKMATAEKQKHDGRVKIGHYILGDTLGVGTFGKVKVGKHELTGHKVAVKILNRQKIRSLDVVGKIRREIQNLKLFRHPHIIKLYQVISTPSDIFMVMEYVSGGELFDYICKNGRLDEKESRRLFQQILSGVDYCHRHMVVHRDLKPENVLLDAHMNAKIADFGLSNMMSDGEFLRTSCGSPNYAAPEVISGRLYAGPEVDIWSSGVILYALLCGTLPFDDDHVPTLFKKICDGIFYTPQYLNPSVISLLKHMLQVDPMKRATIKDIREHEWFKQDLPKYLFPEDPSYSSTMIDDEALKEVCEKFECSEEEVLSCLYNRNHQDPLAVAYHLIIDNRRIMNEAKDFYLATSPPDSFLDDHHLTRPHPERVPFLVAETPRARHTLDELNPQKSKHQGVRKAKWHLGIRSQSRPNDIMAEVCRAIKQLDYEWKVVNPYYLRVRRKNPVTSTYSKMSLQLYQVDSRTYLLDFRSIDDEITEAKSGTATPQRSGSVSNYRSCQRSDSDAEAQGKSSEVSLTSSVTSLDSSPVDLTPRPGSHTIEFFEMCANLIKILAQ
Sequence of AMP-activated protein kinase (AMPK) alpha-1/beta-1/gamma-1 (Homo sapiens) (Q9Y478 2-270 partner limits assumed): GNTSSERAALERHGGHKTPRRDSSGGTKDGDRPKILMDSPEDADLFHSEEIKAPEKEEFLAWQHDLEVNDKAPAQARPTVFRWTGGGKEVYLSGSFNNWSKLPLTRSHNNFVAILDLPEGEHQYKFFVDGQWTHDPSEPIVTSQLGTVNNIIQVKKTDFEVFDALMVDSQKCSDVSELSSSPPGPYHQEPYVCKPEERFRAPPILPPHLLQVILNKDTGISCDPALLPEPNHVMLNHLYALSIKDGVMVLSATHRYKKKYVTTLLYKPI

[20] = target: Serine/threonine-protein kinase Chk2 (Homo sapiens) (UniProt O96017); test: Inhibition of CHEK2 (unknown origin) at 1 uM by mobility shift microfluidics platform based assay relative to control
[21] = target: cGMP-dependent protein kinase 2 (Homo sapiens) (UniProt Q13237); test: Inhibition of PRKG2 (unknown origin) at 1 uM by mobility shift microfluidics platform based assay relative to control
[22] = target: Ephrin type-A receptor 1 (Homo sapiens) (UniProt P21709); test: Inhibition of EPH-A1 (unknown origin) at 1 uM by mobility shift microfluidics platform based assay relative to control
Sequence of Ephrin type-A receptor 1 (Homo sapiens) (P21709 whole entry): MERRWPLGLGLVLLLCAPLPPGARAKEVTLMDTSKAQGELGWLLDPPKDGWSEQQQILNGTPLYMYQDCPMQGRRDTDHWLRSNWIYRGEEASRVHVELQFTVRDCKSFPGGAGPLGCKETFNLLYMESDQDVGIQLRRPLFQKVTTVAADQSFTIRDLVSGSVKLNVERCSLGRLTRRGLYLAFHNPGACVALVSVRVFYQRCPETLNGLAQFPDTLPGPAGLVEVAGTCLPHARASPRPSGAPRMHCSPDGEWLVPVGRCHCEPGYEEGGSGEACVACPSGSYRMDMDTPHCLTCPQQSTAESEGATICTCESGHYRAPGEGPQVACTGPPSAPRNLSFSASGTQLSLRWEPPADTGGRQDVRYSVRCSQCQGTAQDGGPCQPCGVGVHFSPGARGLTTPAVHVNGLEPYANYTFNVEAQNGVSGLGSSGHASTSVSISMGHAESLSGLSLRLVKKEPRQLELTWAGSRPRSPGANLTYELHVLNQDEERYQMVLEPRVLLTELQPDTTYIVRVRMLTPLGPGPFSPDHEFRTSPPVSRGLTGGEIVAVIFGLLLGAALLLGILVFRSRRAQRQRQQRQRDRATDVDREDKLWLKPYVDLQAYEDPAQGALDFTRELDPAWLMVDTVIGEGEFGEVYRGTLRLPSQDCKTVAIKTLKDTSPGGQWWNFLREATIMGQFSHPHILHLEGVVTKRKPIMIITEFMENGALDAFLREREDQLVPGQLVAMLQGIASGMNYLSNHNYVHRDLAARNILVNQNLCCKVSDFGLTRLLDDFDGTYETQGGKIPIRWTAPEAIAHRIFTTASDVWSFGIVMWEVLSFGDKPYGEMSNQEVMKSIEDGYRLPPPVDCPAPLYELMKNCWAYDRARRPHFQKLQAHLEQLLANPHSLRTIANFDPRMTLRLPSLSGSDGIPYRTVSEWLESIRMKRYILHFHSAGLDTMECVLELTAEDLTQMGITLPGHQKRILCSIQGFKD

Homo sapiens = species: Homo sapiens; test: Inhibition of CDK/cyclin D3 (unknown origin) at 1 uM by mobility shift microfluidics platform based assay relative to control
[23] = target: Mitogen-activated protein kinase 8 (Homo sapiens) (UniProt P45983); test: Inhibition of JNK1 (unknown origin) at 1 uM by mobility shift microfluidics platform based assay relative to control
[24] = target: Non-receptor tyrosine-protein kinase TYK2 (Homo sapiens) (UniProt P29597); test: Inhibition of TYK2 (unknown origin) at 1 uM by mobility shift microfluidics platform based assay relative to control
[25] = target: AMPK alpha2/beta1/gamma1 (Homo sapiens) (UniProt P54646+P54619+Q9Y478); test: Inhibition of AMP-A2B1G1 (unknown origin) at 1 uM by mobility shift microfluidics platform based assay relative to control; type: protein-complex assay
Sequence of AMPK alpha2/beta1/gamma1 (Homo sapiens) (P54619 whole entry partner): as the sequence (P54619 whole entry) above
Sequence of AMPK alpha2/beta1/gamma1 (Homo sapiens) (P54646 whole entry): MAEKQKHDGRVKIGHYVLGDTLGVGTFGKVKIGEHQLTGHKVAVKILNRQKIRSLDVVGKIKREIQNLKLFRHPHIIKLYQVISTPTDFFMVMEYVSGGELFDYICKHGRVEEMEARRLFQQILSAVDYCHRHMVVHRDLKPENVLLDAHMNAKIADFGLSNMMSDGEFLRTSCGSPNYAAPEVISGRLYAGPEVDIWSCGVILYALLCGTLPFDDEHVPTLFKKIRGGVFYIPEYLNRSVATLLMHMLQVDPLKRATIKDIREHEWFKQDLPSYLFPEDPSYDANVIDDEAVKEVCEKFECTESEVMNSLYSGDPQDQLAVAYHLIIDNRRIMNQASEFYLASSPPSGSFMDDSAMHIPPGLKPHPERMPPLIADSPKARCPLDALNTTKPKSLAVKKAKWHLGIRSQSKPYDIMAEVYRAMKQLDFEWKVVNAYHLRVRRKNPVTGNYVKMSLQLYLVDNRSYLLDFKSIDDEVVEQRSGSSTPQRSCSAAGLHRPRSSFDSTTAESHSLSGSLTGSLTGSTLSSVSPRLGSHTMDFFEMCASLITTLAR
Sequence of AMPK alpha2/beta1/gamma1 (Homo sapiens) (Q9Y478 2-270 partner limits assumed): as the sequence (Q9Y478 2-270 partner limits assumed) above

[26] = target: cAMP-dependent protein kinase catalytic subunit beta (Homo sapiens) (UniProt P22694); test: Inhibition of PKACB (unknown origin) at 1 uM by mobility shift microfluidics platform based assay relative to control
[27] = target: Protein kinase C beta type (Homo sapiens) (UniProt P05771); test: Inhibition of PKC-beta2 (unknown origin) at 1 uM by mobility shift microfluidics platform based assay relative to control
[28] = target: Serine/threonine-protein kinase haspin (Homo sapiens) (UniProt Q8TF76); test: Inhibition of HASPIN (unknown origin) at 1 uM by mobility shift microfluidics platform based assay relative to control
[29] = target: Insulin-like growth factor 1 receptor (Homo sapiens) (UniProt P08069); test: Inhibition of IGF1R (unknown origin) at 1 uM by mobility shift microfluidics platform based assay relative to control
[30] = target: Fibroblast growth factor receptor 2 (Homo sapiens) (UniProt P21802); test: Inhibition of FGFR2 (unknown origin) at 1 uM by mobility shift microfluidics platform based assay relative to control
[31] = target: Dual specificity mitogen-activated protein kinase kinase 2 (Homo sapiens) (UniProt P36507); test: Inhibition of MEK2 (unknown origin) at 1 uM by mobility shift microfluidics platform based assay relative to control
Caco-2 = test: Efflux ratio in human Caco2 cells in absence of P-gp inhibitor by LC-MS/MS analysis; type: ADME, cell-based
Method in brief: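 Caco-2 bidirectional transport, with compound concentrations measured by LC-MS/MS. Efflux ratio was calculated as Papp(B−A)/Papp(A−B).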

inhibition [1] [%] | inhibition [2] [%] | inhibition [3] [%] | inhibition [4] [%] | inhibition [5] [%] | inhibition [6] [%] | inhibition [7] [%] | inhibition [8] [%] | inhibition [9] [%] | inhibition [10] [%] | inhibition [11] [%] | inhibition [12] [%] | inhibition [13] [%] | inhibition [14] [%] | inhibition [15] [%] | inhibition [16] [%] | inhibition [17] [%] | inhibition [18] [%] | inhibition [19] [%] | inhibition [20] [%] | Structure (SMILES) | other results
1 | 8 | 29 | 5 | 3 | 98 | 62 | -2 | -3 | 6 | 3 | 10 | 3 | 76 | -2 | 96 | 0 | 1 | 0 | -4 | CC(C)n1nc(C#Cc2cccc3cc(-c4cccc(C(F)(F)F)c4)ncc23)c2c(N)ncnc21 | inhibition [21]: 9%; inhibition [22]: 46%; inhibition (Homo sapiens): 1%; inhibition [23]: 2%; inhibition [24]: 2%; inhibition [25]: 1%; inhibition [26]: 3%; inhibition [27]: 5%; inhibition [28]: 1%; inhibition [29]: 2%; inhibition [30]: 96%; inhibition [31]: 6%; Ratio (Caco-2): 3.2
14 | 26 | 90 | 4 | -9 | 109 | 89 | 0 | 28 | -2 | 8 | -3 | 2 | 98 | 1 | 93 | -1 | 6 | 2 | 3 | CC(C)n1nc(C#Cc2cccc(NC(=O)c3cccc(C(F)(F)F)c3)c2)c2c(N)ncnc21 | inhibition [21]: 24%; inhibition [22]: 97%; inhibition (Homo sapiens): 8%; inhibition [23]: -9%; inhibition [24]: 31%; inhibition [25]: 3%; inhibition [26]: 2%; inhibition [27]: 2%; inhibition [28]: 5%; inhibition [29]: 1%; inhibition [30]: 99%; inhibition [31]: 25%; Ratio (Caco-2): 1.2
